These results are taken from ChEMBL document CHEMBL1221300, “Synthesis and biochemical evaluation of a range of (4-substituted phenyl)sulfonate derivatives of 4-hydroxybenzyl imidazole-based compounds as potent inhibitors of 17alpha-hydroxylase/17,20-lyase (P45017alpha) derived from rat testicular microsomes” (Bioorg Med Chem Lett, 2010).

The target of assay [1] is T1, Steroid 17-alpha-hydroxylase/17,20 lyase (Rattus norvegicus, UniProt P11715).
T1 sequence (P11715 whole entry): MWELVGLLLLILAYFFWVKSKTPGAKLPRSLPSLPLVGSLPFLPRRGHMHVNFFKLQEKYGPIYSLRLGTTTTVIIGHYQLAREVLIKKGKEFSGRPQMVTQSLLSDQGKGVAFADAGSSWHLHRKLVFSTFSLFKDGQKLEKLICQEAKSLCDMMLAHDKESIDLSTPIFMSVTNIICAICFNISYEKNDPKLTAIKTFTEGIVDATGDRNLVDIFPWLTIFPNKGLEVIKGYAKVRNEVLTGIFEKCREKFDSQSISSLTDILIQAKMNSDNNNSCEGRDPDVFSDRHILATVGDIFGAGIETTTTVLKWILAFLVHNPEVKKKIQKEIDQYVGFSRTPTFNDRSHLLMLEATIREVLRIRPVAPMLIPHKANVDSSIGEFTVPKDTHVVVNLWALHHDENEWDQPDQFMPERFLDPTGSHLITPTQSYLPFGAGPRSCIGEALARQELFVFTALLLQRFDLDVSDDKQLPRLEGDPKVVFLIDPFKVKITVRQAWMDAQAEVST
The assay is described as follows: Inhibition of 17,20-lyase activity of rat testicular microsomal P450-17alpha. The procedure, abridged:
(§1)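 Rat testicular microsomal enzyme incubated with radiolabelled substrate. The radiolabelled substrate was separated from the incubation mixture and identified by thin layer chromatography. Both the 17α-hydroxylase and the 17,20-lyase components were assessed this way.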

In assay [2] the target is T1, Steroid 17-alpha-hydroxylase/17,20 lyase. The assay is described as follows: Inhibition of 17-alpha-hydroxylase activity of rat testicular microsomal P450-17alpha. The procedure, abridged:
as §1

pIC50: −log10 of the molar value.

One may read the pIC50 as −log10 of the IC50, conventionally taken in molar units. Low readings indicate a high IC50, high ones a low IC50. Turning to `Cc1ccc(S(=O)(=O)Oc2ccc(Cn3ccnc3)cc2)cc1`, the pIC50 in assay [1] was 7.52; in assay [2], 7.40.

As to `O=S(=O)(Oc1ccc(Cn2ccnc2)cc1)c1ccc(C(F)(F)F)cc1`, the pIC50 in assay [1] is 7.47; in assay [2], 5.98.

On to `CCCc1ccc(S(=O)(=O)Oc2ccc(Cn3ccnc3)cc2)cc1`, for which the pIC50 in assay [1] was 7.52; in assay [2], 5.92.

As for `O=S(=O)(Oc1ccc(Cn2ccnc2)cc1)c1ccc(-c2ccccc2)cc1`, the pIC50 is 8.00 in assay [1] and 7.00 in assay [2].

For the compound `Oc1ccc(Cn2ccnc2)cc1`, the pIC50 is 5.83 in assay [1] and 5.60 in assay [2].

`CC(=O)N1CCN(c2ccc(OCC3COC(Cn4ccnc4)(c4ccc(Cl)cc4Cl)O3)cc2)CC1` (centres undefined) [KETOCONAZOLE]: the pIC50 was 6.69 in assay [1] and 5.58 in assay [2].

Consider `O=S(=O)(Oc1ccc(Cn2ccnc2)cc1)c1ccc(F)cc1`, for which the pIC50 is 7.85 in assay [1] and 6.70 in assay [2].

With `CCc1ccc(S(=O)(=O)Oc2ccc(Cn3ccnc3)cc2)cc1`, the pIC50 in assay [1] is 7.70; in assay [2], 6.96.

Turning to `c1ccc(Cn2ccnc2)cc1` [BENZYLIMIDAZOLE], the negative-log IC50 (pIC50) in assay [1] and in assay [2] was below 5.52 throughout.

Turning to `CCCCCc1ccc(S(=O)(=O)Oc2ccc(Cn3ccnc3)cc2)cc1`, the results for the pIC50 in assay [1] and in assay [2] were 6.80 and 6.89, respectively.

On to `CCCCc1ccc(S(=O)(=O)Oc2ccc(Cn3ccnc3)cc2)cc1`, for which the figures for the pIC50 in assay [1] and in assay [2] were 7.40 and 7.15, respectively.

Take `Ic1ccc(Cn2ccnc2)cc1`: the pIC50 was 6.79 in assay [1] and 6.14 in assay [2].
